Here are results for 49 molecules from ChEMBL document CHEMBL1131936, “Structure-activity relationships of a series of benzothiophene-derived NPY Y1 antagonists: optimization of the C-2 side chain” (Bioorg Med Chem Lett, 1999).

The target of the first test is T1, Neuropeptide Y receptor type 1 (Homo sapiens, UniProt P25929).
T1 sequence (P25929 whole entry): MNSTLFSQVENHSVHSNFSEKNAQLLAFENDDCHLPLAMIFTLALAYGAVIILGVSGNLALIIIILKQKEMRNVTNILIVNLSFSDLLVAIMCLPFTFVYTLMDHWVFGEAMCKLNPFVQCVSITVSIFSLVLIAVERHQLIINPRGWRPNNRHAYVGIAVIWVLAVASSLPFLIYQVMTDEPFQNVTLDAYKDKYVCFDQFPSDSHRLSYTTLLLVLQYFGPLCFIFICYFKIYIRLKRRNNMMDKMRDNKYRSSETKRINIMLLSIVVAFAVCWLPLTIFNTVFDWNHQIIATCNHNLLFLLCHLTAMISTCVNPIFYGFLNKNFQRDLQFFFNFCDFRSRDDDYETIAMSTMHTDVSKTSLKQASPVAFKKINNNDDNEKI
As to the kind of experiment: Functional Neuropeptide Y receptor type 1 antagonism was evaluated by its ability to reverse NPY induced inhibition of forskolin-stimulated cyclic AMP production in SK-N-MC cells. It counts as cell-based. The procedure, abridged: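 SK-N-MC cells; forskolin-stimulated cyclic AMP production inhibited by NPY, and test compound reversal of this inhibition measured. Ki derived, n = 2–3 determinations.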
By Ki is commonly meant a measure of affinity in units of concentration, obtained from inhibition or displacement. Read a low Ki as higher affinity. In the case of `CN(C)C1CCN(CCc2c(COc3ccc(Cl)cc3Cl)sc3ccccc23)CC1`, the Ki is 4700 nM.

For `CN(C)C1CCN(CCc2c(COc3ccc(Br)cc3CO)sc3ccccc23)CC1`, the inhibition constant Ki was determined as 1200 nM.

The target in a further test is T1, Neuropeptide Y receptor type 1. Briefly: Ability to displace [125I]pPYY from AV12 cell line stably transfected with cloned human neuropeptide Y receptor type 1. It counts as cell-based. The method in brief: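 Membranes prepared from AV12 cells stably transfected with the human Y1 receptor; test compound displacement of 125I-porcine PYY binding measured, method as previously reported. Ki reported in μM.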
On to `CN(C)C1CCN(CCc2c(COc3ccccc3CO)sc3ccccc23)CC1`, for which the Ki is 450 nM.

In turn, `Cc1ccc(OCc2sc3ccccc3c2CCN2CCC(N(C)C)CC2)c(C(C)(C)C)c1` had a Ki of 2830 nM. In the case of `CN(C)C1CCN(CCc2c(CO)sc3ccccc23)CC1`, the inhibition constant Ki came to 88000 nM. The same measure, in the same setting: the value for `CN(C)C1CCN(CCc2c(COc3ccc(Cl)cc3Cl)sc3ccccc23)CC1` was 140 nM; that for `CNCc1cc(Br)ccc1OCc1sc2ccccc2c1CCN1CCC(N(C)C)CC1` was 660 nM; that for `Cc1ccccc1OCc1sc2ccccc2c1CCN1CCC(N(C)C)CC1` was 420 nM.

Take `CN(C)C1CCN(CCc2c(COc3ccc(Br)cc3Br)sc3ccccc23)CC1`: the affinity corresponds to a Ki of 120 nM. Same read-out and setting: the value for `CN(C)C1CCN(CCc2c(C(O)c3ccc(Cl)cc3Cl)sc3ccccc23)CC1` (stereo unspecified) was 3800 nM; that for `Clc1ccc(OCc2sc3ccccc3c2CN2CCCCC2)cc1` was 11100 nM; that for `CN(C)C1CCN(CCc2c(COc3ccc(Cl)cc3)sc3ccccc23)CC1` was 310 nM.

`Clc1ccc(OCc2sc3ccccc3c2CCN2CCCCC2)cc1` had a Ki of 1900 nM. On the same count and under the same terms, the value for `CN(C)C1CCN(CCc2c(COc3ccc(Br)cc3)sc3ccccc23)CC1` was 160 nM. Same read-out and setting: for `CN(C)C1CCN(CCc2c(COc3ccc(Br)cc3C#N)sc3ccccc23)CC1` the value was 13 nM; for `CN(C)C1CCN(CCc2c(COc3ccc(Br)cc3CO)sc3ccccc23)CC1`, 15 nM.

In turn, `CN(C)C1CCN(CCc2c(COc3ccc(-c4ccccc4)cc3)sc3ccccc23)CC1` registered an inhibition constant Ki of 3700 nM. Still for that read-out and setting: the value for `CN(C)C1CCN(CCc2c(COc3ccc(Br)cc3C(N)=O)sc3ccccc23)CC1` was 172 nM.

`CN(C)C1CCN(CCc2c(C#Cc3ccc(Cl)cc3Cl)sc3ccccc23)CC1` gave a Ki of 7900 nM. Same read-out and setting: the value for `Cc1ccc(OCc2sc3ccccc3c2CCN2CCC(N(C)C)CC2)c(Br)c1` was 78 nM; that for `CN(C)C1CCN(CCc2c(C(=O)Nc3ccc(Cl)cc3Cl)sc3ccccc23)CC1` was 2300 nM. The same measure, in the same setting: for `CN(C)C1CCN(CCc2c(COc3ccccc3)sc3ccccc23)CC1` the value was 1260 nM; for `Cc1cc(C)c(OCc2sc3ccccc3c2CCN2CCC(N(C)C)CC2)c(C)c1`, 2420 nM.

Take `CN(C)C1CCN(CCc2c(/C=N/Nc3ccc(Cl)cc3Cl)sc3ccccc23)CC1`: the affinity corresponds to a Ki of 4500 nM. The same measure, in the same setting: for `CN(C)C1CCN(CCc2c(CNc3ccc(Cl)cc3Cl)sc3ccccc23)CC1` the value was 1700 nM; for `CN(C)C1CCN(CCc2c(COc3ccc(C(F)(F)F)cc3)sc3ccccc23)CC1`, 740 nM. Molecule `CN(C)C1CCN(CCc2c(C(Oc3ccc(Cl)cc3Cl)c3ccccc3)sc3ccccc23)CC1` (stereo unspecified) registered a Ki of 5800 nM. On the same count and under the same terms, the value for `Cc1cc(Br)ccc1OCc1sc2ccccc2c1CCN1CCC(N(C)C)CC1` was 420 nM; that for `CN(C)C1CCN(CCc2c(COc3ccccc3Br)sc3ccccc23)CC1` was 450 nM; that for `COC(c1ccc(Cl)cc1Cl)c1sc2ccccc2c1CCN1CCC(N(C)C)CC1` (stereo unspecified) was 4000 nM. The same measure, in the same setting: the value for `CN(C)C1CCN(CCc2c(CCOc3ccc(Cl)cc3Cl)sc3ccccc23)CC1` was 2800 nM; that for `CN(C)Cc1cc(Br)ccc1OCc1sc2ccccc2c1CCN1CCC(N(C)C)CC1` was 2430 nM. Same read-out and setting: the value for `CN(C)C1CCN(CCc2c(COc3ccc(Br)cc3C(F)(F)F)sc3ccccc23)CC1` was 720 nM; that for `CC(CN1CCC(N(C)C)CC1)c1c(COc2ccc(Cl)cc2Cl)sc2ccccc12` (stereo unspecified) was 690 nM.

The molecule `CN(C)C1CCN(CCc2c(COc3ccc(CO)cc3Br)sc3ccccc23)CC1` gave a Ki of 190 nM.

For the molecule `CN(C)C1CCN(CCc2c(/C=N/c3ccc(Cl)cc3Cl)sc3ccccc23)CC1`, the Ki worked out at 12600 nM.

In turn, `CN(C)C1CCN(CCc2c(COc3c(Br)cc(Br)cc3Br)sc3ccccc23)CC1` displayed a Ki of 3600 nM.

For the molecule `Cc1ccc(OCc2sc3ccccc3c2CCN2CCC(N(C)C)CC2)cc1`, the Ki was 370 nM. The molecule `C=CCc1ccccc1OCc1sc2ccccc2c1CCN1CCC(N(C)C)CC1` gave a Ki of 980 nM. Same read-out and setting: for `CN(C)C1CCN(CCc2c(C(C)(C)Oc3ccc(Cl)cc3Cl)sc3ccccc23)CC1` the value was 12000 nM; for `CN(C)C1CCN(CCc2c(Cc3ccc(Cl)cc3Cl)sc3ccccc23)CC1`, 4200 nM; for `COCc1cc(Br)ccc1OCc1sc2ccccc2c1CCN1CCC(N(C)C)CC1`, 11 nM. The same measure, in the same setting: for `CN(C)C1CCN(CCc2c(COc3ccc(C#N)cc3Br)sc3ccccc23)CC1` the value was 380 nM. On to `CN(C)C1CCN(CCc2c(C(=O)c3ccc(Cl)cc3Cl)sc3ccccc23)CC1`, for which the Ki turned out to be 5600 nM.

For `CN(C)C1CCN(CCc2c(-c3ccc(Cl)cc3Cl)sc3ccccc23)CC1`, the affinity, expressed as Ki, was 6500 nM. On the same count and under the same terms, the value for `CC(Oc1ccc(Cl)cc1Cl)c1sc2ccccc2c1CCN1CCC(N(C)C)CC1` (stereo unspecified) was 1700 nM; that for `CN(C)C1CCN(CCc2c(/C=C/c3ccc(Cl)cc3Cl)sc3ccccc23)CC1` was 12400 nM. On the same count and under the same terms, for `CN(C)C1CCN(CCc2c(COc3ccccc3C=O)sc3ccccc23)CC1` the value was 2760 nM; for `Clc1ccc(OCc2sc3ccccc3c2CCCN2CCCCC2)cc1`, 2600 nM. As to `Cc1ccc(OCc2sc3ccccc3c2CCN2CCC(N(C)C)CC2)c(C)c1`, the Ki worked out at 120 nM. Take `CN(C)C1CCN(CCc2c(COc3ccccc3I)sc3ccccc23)CC1`: the Ki was 380 nM.
